Myeloid diff 2: promotes myeloid progenitor differentiation. ER-HoxA9 myeloid progenitors, lysozyme-GFP differentiation, flow cytometry. calls only at 10 µM. hit rate 1% among 360,000;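 active = normalized GFP-positive differentiation at or above the plate's own cutoff, the solvent-only control mean plus 3 SD; inconclusive = no clear call, values can overlap the other calls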;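 also: cells exposed to compound for four days before flow analysis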
HNF4A DNA FP: change in binding of human HNF4 alpha to DNA. P41235. HNF4a-FITC DNA binding, fluorescence polarization, 1 h. activity change, % at 10 µM. hit rate 0.3% among 360,000. AID 1224865; in the data active = activity change above about 30%, passing the limit was not always enough
Rpn11 block: inhibitors of human proteasome Rpn11 | inhibition, % at 20 µM | human 26S proteasome, Ub4-pepOG fluorescence polarization; 20S core pre-blocked with epoxomicin | hit rate 0.59% among 360,000 | O00487 | AID 588493;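 active = inhibition at 20 µM, scaled to each plate's controls, above about 33%, limit read from the data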
Target sequence (O00487 whole entry, looked up): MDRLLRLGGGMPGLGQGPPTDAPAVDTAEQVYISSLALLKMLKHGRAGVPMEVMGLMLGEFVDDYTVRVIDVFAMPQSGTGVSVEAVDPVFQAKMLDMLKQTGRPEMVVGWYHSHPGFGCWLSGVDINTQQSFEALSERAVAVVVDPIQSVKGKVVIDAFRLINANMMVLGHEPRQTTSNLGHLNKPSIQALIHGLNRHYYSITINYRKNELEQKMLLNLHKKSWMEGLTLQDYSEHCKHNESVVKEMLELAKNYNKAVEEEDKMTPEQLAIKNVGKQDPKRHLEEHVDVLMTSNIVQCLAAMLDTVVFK
CSN deneddyl inh: blocks human CSN-mediated cullin deneddylation | Q92905 | Purified CSN, SCF-Nedd8-OG deneddylation, fluorescence polarization | inhibition, % at 12.5 µM | hit rate 0.38% among 360,000;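 active = pattern-corrected inhibition above about 35%, with an unprinted fluorescence ratio check between 0.5 and 1.5, limit read from the data, passing the limit was not always enough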
Target sequence (Q92905 whole entry, looked up, one chain of several): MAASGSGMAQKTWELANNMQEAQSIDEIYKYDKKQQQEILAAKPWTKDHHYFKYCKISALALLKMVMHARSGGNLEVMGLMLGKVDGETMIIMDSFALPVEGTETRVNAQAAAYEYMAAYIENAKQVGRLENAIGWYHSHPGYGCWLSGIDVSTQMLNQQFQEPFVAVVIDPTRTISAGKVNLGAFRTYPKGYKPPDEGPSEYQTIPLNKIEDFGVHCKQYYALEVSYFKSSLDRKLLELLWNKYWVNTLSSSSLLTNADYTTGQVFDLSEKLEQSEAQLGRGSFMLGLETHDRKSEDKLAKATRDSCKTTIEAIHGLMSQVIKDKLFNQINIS
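assay system = purified human Csn5 enzyme expressed in HEK293T cells | amount = 0.24 nM enzyme | buffer or medium = Tris/NaCl/DTT buffer, pH 7.5 | reagent = 10 nM SCFSkp2-Nedd8OG | compound = one concentration, 12.5 µM, 0.25% DMSO | times = 90 min reaction at room temperature | signal = FP | read-out basis = % inhibition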
TPT1 inhibitor: inhibitors of Candida albicans tRNA 2'-phosphotransferase TPT1; recombinant caTPT1, FP RNA substrate dephosphorylation; AID 1962; inhibition, % at 5 µM; hit rate 0.81% among 300,000;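 active = inhibition above the mean of all tested compounds plus 3 SD, set per screening campaign, cut at about 24% in these data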
Myeloid diff: promotes myeloid progenitor differentiation | shares compounds with Myeloid diff 2 | ER-HoxA9 myeloid progenitors, GFP/Mac1 double-positive flow | calls only | hit rate 2% among 2,300;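 active = share of green or green-and-red cells above 9 and 9% in run 1 or 4 and 3% in run 2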
GFP autofluor: compound fluorescence in myeloid differentiation counter-screen; shares compounds with Myeloid diff 2; ER-HoxA9 myeloid progenitors, no estrogen, GFP autofluorescence flow cytometry; vehicle wells 0%, positive control 100%; fluorescence response, % (test concentration not listed); hit rate 7.4% among 2,300;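 active = over 5% cells positive for green fluorescent reporter, or over 2% positive for both it and APC stain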
Hits are given with their value; i = inactive; ? = inconclusive; nt = not tested or not shown; + = active, no number; ! = not active in a repeat. An excerpt weighted towards active compounds, which were near 2.3% of everything screened.

SMILES	Myeloid diff 2	HNF4A DNA FP	Rpn11 block	CSN deneddyl inh	TPT1 inhibitor	Myeloid diff	GFP autofluor
CCOc1ccc(NC(=O)c2cccc3ccccc23)cc1	+	i	i	i	i	i	i
CCCCN(C)C1=Nc2cccc3cccc1c23	+	i	i	i	i	i	i
Cc1c(Cc2ccccc2)c(=O)oc2c(C)c(OCc3nn[nH]n3)ccc12	i	i	i	i	i	nt	nt
Cc1ccc(CNC(=O)[C@H](C)NC(=O)C2CCN(C(=O)[C@@H]3CCCN3C(=O)OC(C)(C)C)CC2)cc1	+	i	i	i	i	i	i
C#CCNC(=O)C[C@@H]1C[C@@]2(C(=O)OCC)CCCC=C2N(CCCCCCCC)C1=O	i	i	nt	i	nt	nt	nt
CCCCCC(=O)Nc1sc(C)c(C)c1C#N	i	i	i	i	i	i	i
CCCS(=O)(=O)NC(=O)C1(C)CCN(C(=O)Cc2ccc(OC)cc2)C1 (stereo not drawn)	i	i	i	i	nt	nt	nt
O=C(CSc1ncnc2nc[nH]c12)c1ccc2ccccc2c1	+	i	i	i	i	i	i
COc1ccc(-c2cnc3c(NC=O)cc(-c4ccc(S(C)(=O)=O)cc4)cn23)cc1OC	nt	i	i	i	nt	nt	nt
COCCNC(=O)c1oc2ccc3c(c2c1C)C(O)CC(C)(C)O3 (stereo not drawn)	i	i	i	i	nt	nt	nt
COc1ccc(/C=C2/SC(=S)N(CCC(=O)N3CCN(C)CC3)C2=O)cc1	i	i	i	i	i	nt	nt
COc1ccc(C#Cc2ccc3c(c2)O[C@H](CN(C)S(=O)(=O)c2ccccc2F)[C@H](C)CN([C@H](C)CO)S3(=O)=O)cc1	i	i	i	i	nt	nt	nt
CCCn1nnc(NC(=O)c2cccc(Cl)c2)n1	i	i	i	i	i	nt	nt
O=C(COc1ccc2ccc(=O)oc2c1)NC1CCCC1	+	i	i	i	i	i	i
O=C(NCCCNCc1ccccc1)c1ccccn1	+!	i	i	i	i	i	i
CCOC(=O)[C@]12CCCC=C1N(CCC1=CCCCC1)C(=O)[C@H](CC(=O)NCC1CCCCC1)C2	i	i	nt	i	nt	nt	nt
CCN1C(=O)C(O)(C2COC(C)(C)CC2=O)c2cc(Br)ccc21 (stereo not drawn)	i	i	i	i	i	i	12
Cc1ccc(NC2c3ccccc3C(=O)N2CCN2CCOCC2)cc1 (stereo not drawn)	i	i	i	i	i	nt	nt
O=Cc1ccc(-c2nc3ccccc3s2)o1	i	i	i	i	i	nt	nt
CCC(C)c1c(O)nc(SCC(=O)N2CCCCC2)[nH]c1=O (stereo not drawn)	i	i	i	i	i	nt	nt
Cc1nc(NCCO)c(C#N)c2c1COC(C)(C)C2	+	i	i	i	i	i	i
FC(F)c1nnc2ccc(Cl)nn12	i	i	i	i	i	nt	nt
COc1ccc(/C=C2\SC(=S)N(CCC(=O)Nc3ccccc3C(=O)O)C2=O)cc1	i	i	i	i	i	nt	nt
CCCCn1nnnc1C(c1cc2ccccc2o1)N1CCN(c2cc(C)nc3ccccc23)CC1 (stereo not drawn)	i	i	nt	i	nt	nt	nt
CC(=O)C1=C(O)C=C(c2ccco2)CC1c1ccco1 (stereo not drawn)	i	i	i	i	i	i	i
SMILES	Myeloid diff 2	HNF4A DNA FP	Rpn11 block	CSN deneddyl inh	TPT1 inhibitor	Myeloid diff	GFP autofluor
CC(C)N(C(=O)CN(C#N)c1nc(N(C)C)nc(N(C)C)n1)c1ccccc1	i	i	i	i	i	i	i
C[C@@H]1CN([C@@H](C)CO)S(=O)(=O)c2ccc(Br)cc2O[C@H]1CN(C)C(=O)Nc1ccc(C(F)(F)F)cc1	i	i	i	i	nt	nt	nt
O=C(c1ccc2c(=O)n3c(nc2c1)CCCCC3)N1CCN(c2ccc(Cl)cc2)CC1	i	i	i	i	i	i	i
CCOc1ccc(/C(O)=C2/C(=O)C(=O)N(c3nc(C)c(C)s3)C2c2ccco2)cc1 (stereo not drawn)	i	i	i	i	i	i	9.0
CCOC(=O)CSc1nc(C)c2cccc(C)c2n1	i	i	i	i	i	nt	nt
C=CCN(c1ccccc1OC)S(=O)(=O)c1ccc(Cl)c(C(=O)NCc2ccco2)c1	+	i	i	i	nt	i	i
CCc1ccc(CNCc2ccc(OCC(O)CN(C)Cc3ccccc3)cc2)nc1 (stereo not drawn)	+	i	i	i	i	i	i
COc1cc(CN2CCN(Cc3ccc4cc(F)ccc4n3)CC2CCO)cc(OC)c1 (stereo not drawn)	i	i	i	i	i	i	i
CCOC(=O)[C@]12CCC=C1N(Cc1ccco1)C(=O)[C@H](CC(=O)N1CCOCC1)C2	i	i	nt	i	nt	nt	nt
OC(COCc1ccccc1)CN1CCN(c2ccccc2)CC1 (stereo not drawn)	i	i	i	i	i	nt	nt
COc1cc(-c2cnc3c(NC=O)cc(-c4ccc(S(C)(=O)=O)cc4)cn23)cc(OC)c1OC	+	i	i	i	nt	i	i
Cc1ccc(S(=O)(=O)N/N=C\C=C\c2ccccc2)cc1	nt	i	i	i	i	i	i
Cc1ccc(S(=O)(=O)N2[C@H](CC(=O)c3cccs3)OC[C@@H]2C)cc1	i	i	nt	i	nt	nt	nt
COC(=O)[C@@]12C[C@@H](CC(=O)NCc3cccc(C(F)(F)F)c3)C(=O)N(Cc3ccc4c(c3)OCO4)C1=CCC(C)(C)C2	i	i	nt	i	nt	nt	nt
CCC(C)NC(=O)c1ccc(CS(=O)(=O)Cc2ccc(Cl)cc2)o1 (stereo not drawn)	i	i	i	i	i	nt	nt
c1ccc2c(CN3CCOCC3)csc2c1	i	i	i	i	i	nt	nt
COc1ccc(-c2nnc(SCC(=O)Nc3cc(C)on3)n2C)cc1OC	+	i	i	i	i	i	i
COc1ccccc1-c1nn(-c2ccccc2)cc1C(=O)N1CCN(C(=O)c2ccco2)CC1	i	i	i	i	nt	i	i
COCCNCC(=O)N1CCCCCC1	i	i	i	i	i	nt	nt
Cc1nc(SCC(=O)NCc2ccccc2)c2c(=O)n(C)c(=O)n(C)c2n1	i	i	i	i	i	nt	nt
O=C(/C=C\c1ccc2c(c1)OCO2)Nc1c2c(nn1-c1ccc(Cl)cc1)CSC2	i	i	i	i	i	i	i
Cc1ccc(NC(=O)CSc2nnc(CNC(=O)c3ccco3)n2C)cc1	i	i	i	i	i	nt	nt
COC(CNC(=O)CN1CCN(Cc2ccccc2F)C1=O)OC	i	i	i	i	i	nt	nt
Fc1ccc(C(c2nnnn2C2CCCC2)N2CCN(Cc3ccncc3)CC2)cc1 (stereo not drawn)	+	i	i	i	i	i	i
COc1cc(NC(=O)c2cc(S(=O)(=O)N3CCCCC3)ccc2N2CCOCC2)cc(OC)c1	+	i	i	i	i	i	i
CCc1cccc2c(C(=O)CN3C(=O)N(C)C4(CCCCC4)C3=O)c[nH]c12	?	i	i	i	nt	nt	nt
